Shown are actives, neighbours in structure and some others; about 4.8% of the full set was active somewhere.
697 NFkB inh – lowers PMA/ionomycin-induced NF-kB signal in 697 B cells; AID 435022; inhibition, % at 4 µM; actives 0.33% (n = 330,000); 697 B-cell NF-kB luciferase reporter, 16 h; in the data active = inhibition above about 35%
HSF1 inh – HSF1 inhibition; activity change, negative = inhibition, % at 7.5 µM (by protocol); actives 0.77% (n = 300,000); NIH3T3-HGL HSE-luciferase, MG132-induced, luminescence 8 h; active compounds read low;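 active = more than half of replicate wells show activity change below -50%, luminescence cut by over half; inconclusive = some wells, but at most half, below -50%; inactive = no replicate well below -50%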;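 also: luciferase reports HSF-1 transcriptional activity via heat shock element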
T cruzi repl – blocks replication of Trypanosoma cruzi. T. cruzi beta-gal in NIH3T3, luminescence, 90 h. inhibition, % (concentration not given with the values). actives 1.4% (n = 300,000). AID 1885;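 active = mean inhibition across valid replicates above about 55%, limit read from the data; inconclusive = mean below that limit but half or more replicates reach it; inactive = mean below it, under half of replicates reach it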;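 also: signal also drops with host cell toxicity which is not excluded here; higher percent means less beta-gal luminescence so fewer parasites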
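System – NIH/3T3 host cells with β-galactosidase reporter T. cruzi · Doses – single 50 nL compound addition per well in DMSO · Reagent – 5000 T. cruzi trypomastigotes/well · Medium – Low-serum DMEM with 2% FBS · Timing – ≥90 h infection period, 3 h prior cell attachment · Evaluation – parasite load inhibition, % · Technique – GalScreen luminescence, 60 min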
Jurkat NFkB inh – lowers PMA/ionomycin-induced NF-kB signal in Jurkat cells. inhibition, % at 4 µM. actives 0.53% (n = 330,000). PMA/ionomycin-induced NF-kB luciferase reporter, luminescence. AID 435003; in the data active = inhibition above about 50%
HSF-1 act – increases HSF-1 driven luciferase reporter signal | NIH3T3-HGL HSF-1 luciferase reporter, MG132, 8 h; 100% = twice DMSO control signal | activation, % at 9 µM | actives 1.7% (n = 300,000) | AID 504408;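 active = mean replicate activation of at least 50% with a set share of replicates each reaching 50%; inconclusive = only one of those two conditions met; inactive = mean below 50% and too few replicates reaching it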
GPR7 antagonist – blocks human GPR7 receptor signaling; P48145; GPR7-expressing cells, fluorescence antagonist assay; inhibition, % at 4.4 µM; actives 1.1% (n = 290,000); AID 1861; in the data active = inhibition above about 16%, passing the limit was not always enough;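 also: cells stimulated with the agonist NPW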
Target sequence (P48145 whole entry, looked up): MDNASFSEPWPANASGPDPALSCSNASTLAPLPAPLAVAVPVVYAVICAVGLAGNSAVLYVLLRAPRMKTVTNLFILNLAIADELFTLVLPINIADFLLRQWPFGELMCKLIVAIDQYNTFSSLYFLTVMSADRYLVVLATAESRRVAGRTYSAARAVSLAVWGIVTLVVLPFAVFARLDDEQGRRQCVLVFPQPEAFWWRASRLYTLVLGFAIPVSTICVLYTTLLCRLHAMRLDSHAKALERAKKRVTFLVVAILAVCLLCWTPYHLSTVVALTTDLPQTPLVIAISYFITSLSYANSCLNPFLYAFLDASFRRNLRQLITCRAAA
Of the large screens only hits and unclear results are named; the others gave an inactive call.

Cn1c2ccc(F)cc2c2ncn(CCN3CCOCC3)c(=O)c21	HSF-1 act 160
c1ccc(Cn2c(-c3ccccc3)nc3nc4ccccc4nc32)cc1	none
COc1ccc(C(=O)Nc2nc3cc4c(cc3s2)OCCO4)c(OC)c1	HSF1 inh -61
BrC(/C=C\c1ccccc1)=N/Nc1nc(N2CCOCC2)nc(N2CCOCC2)n1	HSF-1 act 176
COc1ccc(N2CCN(S(=O)(=O)c3c(C)noc3/C=C/N(C)C)CC2)cc1	none
COc1cccc(N/C=C/C(=O)c2ccc(Br)cc2)c1	none
COc1ccc(CNC(=O)c2ccc(N(C)S(=O)(=O)c3ccc(C)cc3)cc2)cc1	none
COCCn1c(=O)[nH]c(=O)c2c1nc(-c1cc(Br)c3c(c1)OCO3)n2Cc1ccccc1	HSF-1 act 58.9
COc1ccccc1C(=O)Nc1nc2cc3c(cc2s1)OCO3	HSF-1 act 54
CCOc1ccc(-n2c(SCc3nc(-c4cccs4)no3)nnc2-c2ccncc2)cc1	T cruzi repl 64.2, GPR7 antagonist 17.9
CC1(C)CC(=O)C(CCC(=O)c2ccccc2)C(C)(C)N1 (stereo not given)	HSF1 inh -85.9
O=C(CSc1ccc(-c2ccccn2)nn1)Nc1cccc(F)c1	none
O=C(/C=C/c1ccc(Cl)c(Cl)c1)NC1=NCCS1	HSF-1 act 53.8
COC(=O)C[C@H]1c2ccccc2S(=O)(=O)N1Cc1ccc(OC)cc1	none (no result: GPR7 antagonist)
O=C(Nc1cc(Sc2nc3ccccc3s2)cc([N+](=O)[O-])c1)c1ccccc1	T cruzi repl 56
CCCC(=O)Nc1ccc(C(=O)Nc2cccc(OC)c2)cc1	none
COc1ccc(CCN(C)CC(=O)Nc2c(C)cc(C)cc2C)cc1OC	T cruzi repl 61
Cc1ccc(S(=O)(=O)c2nc(S(C)(=O)=O)sc2N2CCCCC2C)cc1 (stereo not given)	none
O=C(NCCc1ccccc1)C1(c2ccccc2)CCCC1	none
CCN(c1ccc(NC(=O)c2cccc(S(=O)(=O)N3CCN(C)CC3)c2)cc1)C(C)C	none
Cc1cccc(NC(=O)Cn2c(/C=C/c3ccccc3)nc3ccccc32)c1	HSF-1 act 55
Cc1ccc(Cl)cc1NC1=C/C(=N\S(=O)(=O)c2cccs2)c2ccccc2C1=O	HSF1 inh -94, T cruzi repl 61
CCN1CCc2c(sc(NC(=O)Cc3ccccc3)c2C(N)=O)C1	none
COc1ccc(C(=O)Nn2c(SCC(=O)NCC3CCCO3)nc3ccccc3c2=O)cc1 (stereo not given)	HSF1 inh -66.1
Cc1cccc(N2CCN(C(c3ccncc3)c3nnnn3C(C)(C)C)CC2)c1C (stereo not given)	T cruzi repl 64.3
CCN(CC)CCN1C(=O)c2oc3ccccc3c(=O)c2C1c1ccc(C)cc1 (stereo not given)	none
COc1ccc(C)cc1NC(=O)CN1CCN(S(=O)(=O)c2ccc(C(C)C)cc2)CC1	T cruzi repl 62
COc1ccc(CC(=O)N/N=C/c2cccnc2)cc1OC	none
CCCCCCOC(=O)C1=C(C)NC(=O)NC1c1ccc(O)cc1 (stereo not given)	none
Cc1oc(S(=O)(=O)N(C)C)cc1C(=O)Nc1ccc(Cl)cc1	HSF-1 act 55
Cc1ccc(NC(=O)c2ccc(-n3cccn3)c([N+](=O)[O-])c2)cc1	none
COc1ccc(C)cc1NC(=O)c1sc2ncnc(N3CCN(c4ccccn4)CC3)c2c1C	none
CC1CCN(CCCCOc2ccc([N+](=O)[O-])cc2)CC1	none
Cc1cccc(NC(=S)NCc2ccccn2)c1	none
CCOc1ccc(CCNC(=O)COC(=O)c2ccc(C)c([N+](=O)[O-])c2)cc1OCC	none
O=C(NCC(c1ccco1)N1CCCC1)c1ccccc1Sc1ccc(C(F)(F)F)cc1[N+](=O)[O-] (stereo not given)	T cruzi repl 56 (no result: GPR7 antagonist)
O=[N+]([O-])c1cccc(C(=Nc2ccc(Cl)cc2)NO)c1	none
COc1ccc(C(=O)c2ccc(OC)c(OC)c2)cc1OC	none
CCCCn1c(N)c(N(Cc2ccccc2OC)C(=O)c2ccc(N3CCCC3=O)cc2)c(=O)[nH]c1=O	none (no result: GPR7 antagonist)
COc1cccc(-c2ncc3ccccc3c2COC(=O)c2ccc(C(F)(F)F)cc2)c1	none (no result: HSF1 inh, T cruzi repl, HSF-1 act, GPR7 antagonist)
CN(C)c1ccc(/C=C/C=N/Nc2nc(N3CCOCC3)nc(N3CCOCC3)n2)cc1	HSF-1 act 79
COc1ccc(-n2c(=S)[nH]c3cc(C(=O)Nc4ccc(F)cc4)ccc3c2=O)c(OC)c1	HSF-1 act 87
COc1cc(C(C)=O)ccc1OCCCOc1cccc2cccnc12	none
CC(Sc1nc(NC(C)(C)C)nc(N(C)C)n1)C(=O)Nc1ccccc1 (stereo not given)	none
Cc1ccc2nc(-c3ccc4c(c3)OCCO4)cc(C(=O)O)c2c1	HSF-1 act 52.0
CCOc1ccc(CN2CCCC(CNC(=O)c3ccc(F)cc3)C2)cc1CO (stereo not given)	T cruzi repl 62.1
Cc1ccc(C)c(N2CCN(CCN3CCCCC3)CC2)c1	HSF1 inh -56.9
Oc1ccccc1-c1csc(-c2ccccc2)n1	HSF-1 act 78.9
Cc1cc(C)n(CC(=O)N/N=C/c2ccc([N+](=O)[O-])s2)n1	T cruzi repl 59
Cc1cc(/C=C2/NC(=O)N(Cc3ccccc3F)C2=O)c(C)n1C(C)C	T cruzi repl 57
O=C(O)CCC(=O)NNC(=O)c1cccc(Br)c1	none
COc1ccc(CCNC(=O)c2cc(COc3c(C)cccc3C)on2)c(OC)c1	HSF-1 act 56
O=C(Nc1cccc(C(=O)Nc2cccc(Br)c2)c1)c1ccccc1	none
COc1ccc(C(=O)Nn2c(SCC(=O)NC3CCCC3)nc3ccccc3c2=O)cc1	HSF1 inh -58.3
COc1ccc(-c2cc(C3CCN(Cc4cccc(C(F)(F)F)c4)CC3)[nH]n2)cc1	T cruzi repl 62
CC(C)CN=C(NS(=O)(=O)c1ccccc1)C(Cl)(Cl)Cl	HSF1 inh -74
CCN1CCN(Cc2ccc(NC(=O)c3ccc(C)c(NC(=O)N4CCNC4=O)c3)cc2C(F)(F)F)CC1	none
CC(NCc1cccc(OCc2ccccc2)c1)C(O)c1ccccc1 (stereo not given)	none
COc1ccc(-c2nc3n(n2)C(c2ccccc2)C2=C(CCCC2=O)N3)cc1OC (stereo not given)	HSF1 inh -56.8
O=C(Nc1cccc(Br)c1)c1ccc(OC2CSC2)cc1	HSF-1 act 51
CC(C(=O)NCc1cccc(Cl)c1)N1C(=O)c2ccccc2C1=O (stereo not given)	none
CN1c2ccccc2N(C)C1(C)c1ccccc1	T cruzi repl 62 (no result: 697 NFkB inh, Jurkat NFkB inh)
